Laboratory results published in PMC4201344 (ACS Chemical Biology, 2014).
Positions count from the first letter of the chain named.

Assays:
Assay type in all cases: cell-based, C. elegans
Conditions in all cases: glutamate
GluClβ T6′S, R40A = GluClβ T6′S, R40A (Caenorhabditis elegans, UniProt Q17328, R66A/T283S); assay: two-electrode voltage clamp, Xenopus laevis oocytes
[1] = tested on: GluClβ T6′S, Y206TAG F2–Phe (3,5-F2–Phe); assay: two-electrode voltage clamp, Xenopus laevis oocytes, nonsense suppression
GluClβ T6′S, Y206TAG Phe = target: T1, GluClβ T6′S, Y206TAG Phe (Caenorhabditis elegans, UniProt Q17328, T283S/Y232F); assay: two-electrode voltage clamp, Xenopus laevis oocytes, nonsense suppression
T1 sequence (Q17328 23-434 Y232F/T283S): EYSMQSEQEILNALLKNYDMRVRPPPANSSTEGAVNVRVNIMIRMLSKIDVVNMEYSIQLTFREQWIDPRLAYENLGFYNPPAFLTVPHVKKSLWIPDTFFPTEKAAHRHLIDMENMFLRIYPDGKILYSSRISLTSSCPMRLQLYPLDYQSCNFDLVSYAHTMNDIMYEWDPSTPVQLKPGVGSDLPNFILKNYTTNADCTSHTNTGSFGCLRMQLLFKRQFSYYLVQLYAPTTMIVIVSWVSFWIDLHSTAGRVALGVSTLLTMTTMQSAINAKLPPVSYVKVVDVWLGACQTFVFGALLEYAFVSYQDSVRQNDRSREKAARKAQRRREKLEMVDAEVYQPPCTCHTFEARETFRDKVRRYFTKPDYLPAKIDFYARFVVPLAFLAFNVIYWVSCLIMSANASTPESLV
Procedure, shortened: (§1)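 Site-specific TAG codon, read by 74mer THG73 tRNA ligated to dCA-acylated amino acid; NVOC removed by 5 min xenon-lamp irradiation just before injection. Oocytes coinjected with 37.5 ng mRNA plus ~1 μg/μL tRNA at 48 and 24 h pre-recording; unacylated 76mer tRNA served as read-through control.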

[2] = tested on: GluClβ with α signal peptide, T6′S, Y156TAG Cha; assay: as above
Procedure, shortened: as §1

GluClβ T6′S, R59A = GluClβ T6′S, R59A (Caenorhabditis elegans, UniProt Q17328, R85A/T283S); assay: two-electrode voltage clamp, Xenopus laevis oocytes
Procedure, shortened: (§2)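 C. elegans GluClβ (mammalian codon-optimised) in pGEMhe, mutated by QuikChange; T7 mRNA. […] Voltage clamp at −60 mV in Ca-free ND96, pH 7.5. […] Peak currents taken from baseline, normalised, averaged per concentration, and fit to Hill equation (EC50, nH).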

[3] = target: T2, GluClβ with α signal peptide, T6′S, Y156F (Caenorhabditis elegans, UniProt Q17328, T283S/Y182F); assay: as above
T2 sequence (Q17328 23-434 Y182F/T283S): T1 sequence (Q17328 23-434 Y232F/T283S) with Y160F, F210Y
Procedure, shortened: as §2

GluClβ L9′A = GluClβ L9′A (Caenorhabditis elegans, UniProt Q17328, L286A); assay: as above
Procedure, shortened: as §2

[4] = tested on: GluClβ with α signal peptide, T6′S, F96TAG F1–Phe; assay: two-electrode voltage clamp, Xenopus laevis oocytes, nonsense suppression
GluClβ T13′A = target: T3, GluClβ T13′A (Caenorhabditis elegans, UniProt Q17328, T290A); assay: two-electrode voltage clamp, Xenopus laevis oocytes
T3 sequence (Q17328 23-434 T290A): T1 sequence (Q17328 23-434 Y232F/T283S) with F210Y, S261T, T268A

[5] = tested on: GluClβ T6′S, Y206TAG F1–Phe; assay: two-electrode voltage clamp, Xenopus laevis oocytes, nonsense suppression
GluClβ Y206 3,5-Me2-Phe = assay: two-electrode voltage clamp, Xenopus laevis oocytes, nonsense suppression
Procedure, shortened: as §1

GluClβ T6′S, S126A/Y156F = GluClβ T6′S, S126A/Y156F (Caenorhabditis elegans, UniProt Q17328, S152A/T283S/Y182F); assay: two-electrode voltage clamp, Xenopus laevis oocytes
Procedure, shortened: as §2

GluClβ T6′S, Q174A = GluClβ T6′S, Q174A (Caenorhabditis elegans, UniProt Q17328, Q200A/T283S); assay: two-electrode voltage clamp, Xenopus laevis oocytes
GluClβ AG-2′,-1′PA = GluClβ AG-2′,-1′PA (Caenorhabditis elegans, UniProt Q17328, A275P/G276A); assay: as above
Sequence of GluClβ AG-2′,-1′PA (Q17328 23-434 A275P/G276A): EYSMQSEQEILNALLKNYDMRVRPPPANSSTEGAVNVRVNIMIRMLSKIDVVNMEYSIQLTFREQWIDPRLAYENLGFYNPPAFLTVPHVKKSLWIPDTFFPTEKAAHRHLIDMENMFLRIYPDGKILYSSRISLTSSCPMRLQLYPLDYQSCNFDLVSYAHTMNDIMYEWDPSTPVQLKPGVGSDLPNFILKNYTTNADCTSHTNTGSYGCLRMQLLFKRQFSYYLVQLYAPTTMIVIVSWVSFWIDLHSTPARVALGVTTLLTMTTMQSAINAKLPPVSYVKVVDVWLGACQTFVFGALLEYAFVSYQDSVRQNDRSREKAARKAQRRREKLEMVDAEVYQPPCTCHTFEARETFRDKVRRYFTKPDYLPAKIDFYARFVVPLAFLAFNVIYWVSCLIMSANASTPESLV

Sequence of GluClβ T6′S, Q174A (Q17328 23-434 Q200A/T283S): as the sequence (Q17328 23-434 A275P/G276A) above, with Q178A, P253A, A254G, T261S counted along it
Sequence of GluClβ T6′S, R40A (Q17328 23-434 R66A/T283S): as the sequence (Q17328 23-434 A275P/G276A) above, with R44A, P253A, A254G, T261S counted along it
Sequence of GluClβ L9′A (Q17328 23-434 L286A): as the sequence (Q17328 23-434 A275P/G276A) above, with P253A, A254G, L264A counted along it
Sequence of GluClβ T6′S, R59A (Q17328 23-434 R85A/T283S): as the sequence (Q17328 23-434 A275P/G276A) above, with R63A, P253A, A254G, T261S counted along it
Sequence of GluClβ T6′S, S126A/Y156F (Q17328 23-434 S152A/Y182F/T283S): as the sequence (Q17328 23-434 A275P/G276A) above, with S130A, Y160F, P253A, A254G, T261S counted along it

EC50 (GluClβ T6′S, R40A): 1100 ± 100 µM
Hill (GluClβ T6′S, R40A): 2.1 ± 0.1
EC50 ([1]; no plateau at highest concentration 100 mM): > 100000 µM
EC50 (GluClβ T6′S, Y206TAG Phe): 160 ± 10 µM
Hill (GluClβ T6′S, Y206TAG Phe): 3.0 ± 0.2
Imax (GluClβ T6′S, Y206TAG Phe): 0.07–0.30 μA
EC50 [2]: no response
EC50 (GluClβ T6′S, R59A): no response
EC50 [3]: 15000 ± 1000 µM
Hill [3]: 2.3 ± 0.2
Imax [3]: 1–5 μA
EC50 (GluClβ L9′A): constitutively active
EC50 [4]: 80 ± 2 µM
EC50 (GluClβ T13′A): 38 ± 1 µM
Hill (GluClβ T13′A): 2.8 ± 0.1
Imax (GluClβ T13′A): 0.1–6 μA
EC50 [5]: 640 ± 10 µM
receptor function (GluClβ Y206 3,5-Me2-Phe): nonfunctional
EC50 (GluClβ T6′S, S126A/Y156F): no response
EC50 (GluClβ T6′S, Q174A): 110 ± 10 µM
Hill (GluClβ T6′S, Q174A): 2.4 ± 0.2
Imax (GluClβ AG-2′,-1′PA): 12–66 μA
SMILES: N[C@@H](CCC(=O)O)C(=O)O [glutamate]
Imax [1]: 0.1–0.6 μA
Hill [4]: 2.8 ± 0.2
Imax [4]: 0.1–0.5 μA
Hill [5]: 2.8 ± 0.1
Imax [5]: 0.04–0.34 μA
